Reference: ChEMBL document CHEMBL1144777, “An endophytic fungus from Hypericum perforatum that produces hypericin” (J Nat Prod, 2008)
Activity calls are given as the source filed them.

Key:
[1] = tested on: Klebsiella pneumoniae subsp. pneumoniae; test: Antimicrobial activity against Klebsiella pneumoniae ssp. ozaenae DSM 681 by disk diffusion method; assay type: functional, organism-based
In short: (§1)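 Samples were fungal products from potato dextrose broth cultures, tested alongside authentic standards. Organic extracts of mycelia and broth were dried by rotary evaporation at 30 °C and redissolved in 1 mL HPLC-grade methanol.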

[2] = tested on: Staphylococcus aureus; test: Antimicrobial activity against Staphylococcus aureus ssp. Aureus DSM 799 by disk diffusion method; assay type: functional; in short: as §1
[3] = tested on: Pseudomonas aeruginosa; test: Antimicrobial activity against Pseudomonas aeruginosa DSM 1128 by disk diffusion method; assay type: functional, organism-based; in short: as §1
[4] = tested on: Salmonella enterica subsp. enterica; test: Antimicrobial activity against Salmonella enterica ssp. enterica DSM 9898 by disk diffusion method; assay type: functional, organism-based; in short: as §1
[5] = tested on: Escherichia coli; test: Antimicrobial activity against Escherichia coli DSM 682 by disk diffusion method; assay type: functional, organism-based; in short: as §1
[6] = tested on: Candida albicans; test: Antimicrobial activity against Candida albicans DSM 1386 by disk diffusion method; assay type: functional, organism-based; in short: as §1
[7] = tested on: Aspergillus niger; test: Antimicrobial activity against Aspergillus niger DSM 1988 by disk diffusion method; assay type: functional, organism-based; in short: as §1

Measured: Activity

Cc1cc(O)c2c(=O)c3c(O)cc(O)c4c5c(O)cc(O)c6c(=O)c7c(O)cc(C)c8c1c2c(c34)c(c78)c65
active: all assays above

Cc1cc(O)c2c(c1)C(=O)c1cc(O)cc(O)c1C2=O
active: all assays above
